Measurements as given in ChEMBL document CHEMBL1629545, “A morpholino oligomer targeting highly conserved internal ribosome entry site sequence is able to inhibit multiple species of picornavirus” (Antimicrob Agents Chemother, 2008).
Activity calls are given as the source filed them. The rule behind the calls is not given here.

Experiments:
Poliovirus 1 [1] = experiment: Antiviral activity against Human poliovirus type 1 infected in mouse assessed as viral titer in spleen at 10 mg/kg, ip administered 1 hr post infection once daily for 5 days measured after 10 days by plaque assay; type: functional, organism-based; parameters: dose 10 mg/kg
Poliovirus 1 [2] = experiment: Antiviral activity against Human poliovirus type 1 infected in mouse assessed as viral titer in spinal cord at 10 mg/kg, ip administered 1 hr post infection once daily for 5 days measured after 10 days by plaque assay; type: functional, organism-based; parameters: dose 10 mg/kg
Poliovirus 1 [3] = experiment: Antiviral activity against Human poliovirus type 1 infected in mouse assessed as viral titer in spleen at 10 mg/kg, ip administered 1 hr post infection once daily for 5 days measured after 7 days by plaque assay; type: functional, organism-based; parameters: dose 10 mg/kg
Poliovirus 1 [4] = experiment: Antiviral activity against Human poliovirus type 1 infected in mouse assessed as protection from virus-induced death at 10 mg/kg, ip administered 1 hr post infection once daily for 5 days measured after 10 days by plaque assay; type: functional, organism-based; parameters: dose 10 mg/kg
Summary of the method: (§1)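 Poliovirus receptor transgenic (cPVR) mice, about 10 weeks old, were infected i.p. with 3 × 10^8 PFU wt PV1. They received 200 μg (~10 mg/kg) PPMO in 500 μl sterile PBS i.p., or PBS alone, at 1 h p.i. and then every 24 h ([…]; 6 mice per group). Mice were monitored daily for paralysis and death, and euthanized at near-total paralysis.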

Poliovirus 1 [5] = experiment: Antiviral activity against Human poliovirus type 1 infected in mouse assessed as viral titer in brain 10 mg/kg, ip administered 1 hr post infection once daily for 5 days measured after 8 days by plaque assay; type: functional, organism-based; parameters: dose 10 mg/kg
Poliovirus 1 [6] = experiment: Antiviral activity against Human poliovirus type 1 infected in mouse assessed as viral titer in spinal cord at 10 mg/kg, ip administered 1 hr post infection once daily for 5 days measured after 8 days by plaque assay; type: functional, organism-based; parameters: dose 10 mg/kg
Poliovirus 1 [7] = experiment: Antiviral activity against Human poliovirus type 1 infected in mouse assessed as viral titer in large intestine at 10 mg/kg, ip administered 1 hr post infection once daily for 5 days measured after 10 days by plaque assay; type: functional, organism-based; parameters: dose 10 mg/kg
Poliovirus 1 [8] = experiment: Antiviral activity against Human poliovirus type 1 infected in mouse assessed as viral titer in small intestine at 10 mg/kg, ip administered 1 hr post infection once daily for 5 days measured after 8 days by plaque assay; type: functional, organism-based; parameters: dose 10 mg/kg
Poliovirus 1 [9] = experiment: Antiviral activity against Human poliovirus type 1 infected in mouse assessed as viral titer in muscle at 10 mg/kg, ip administered 1 hr post infection once daily for 5 days measured after 8 days by plaque assay; type: functional, organism-based; parameters: dose 10 mg/kg; details: Muscle tissue
SK-N-MC = experiment: Cytotoxicity against human SK-N-MC cell at 10 uM after 24 hrs by MTS assay; type: cell-based
Poliovirus 1 [10] = experiment: Antiviral activity against Human poliovirus type 1 infected in Human HeLa cell assessed as inhibition of translation at 10 ug/ml by luciferase reporter gene assay; type: functional, organism-based
Summary of the method: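 In-cell translation control: HeLa cells electroporated with 20 μg PV1-Luc replicon RNA were placed in medium with 10 μg/ml puromycin at 37°C in 5% CO2. Luciferase in lysates was read by luminometer at hourly time points after transfection. Two experiments were averaged.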

Poliovirus 1 [11] = experiment: Antiviral activity against Human poliovirus type 1 infected in mouse assessed as viral titer in brain at 10 mg/kg, ip administered 1 hr post infection once daily for 5 days measured after 7 days by plaque assay; type: functional, organism-based; parameters: dose 10 mg/kg
Poliovirus 1 [12] = experiment: Antiviral activity against Human poliovirus type 1 infected in Human HeLa cell assessed as inhibition of translation at 10 uM by luciferase reporter gene assay; type: functional, organism-based
Summary of the method: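 HeLa cells were pretreated 4 h with 10 μM PPMO, then electroporated with 20 μg noncapped PV1-Luc replicon RNA (IRES-driven). They were kept in medium with 10 μM PPMO, with or without 2 mM guanidine HCl, at 37°C in 5% CO2. Luciferase in cell lysates was read at 1-h intervals after transfection. Two experiments were averaged.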

HeLa [13] = experiment: Cytotoxicity against human HeLa cell after 21 hrs by MTS assay; type: functional, cell-based
Summary of the method: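 Uninfected HeLa cells were exposed to a range of PPMO concentrations for 21 h, then read by MTS assay (4 h, absorbance 492 nm) against water-mock cells set to 100%. CC50 was taken from the concentration–viability curve, and triplicate samples were averaged.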

Poliovirus 1 [14] = experiment: Antiviral activity against Human poliovirus type 1 infected in mouse assessed as viral titer in large intestine at 10 mg/kg, ip administered 1 hr post infection once daily for 5 days measured after 7 days by plaque assay; type: functional, organism-based; parameters: dose 10 mg/kg
Poliovirus 1 [15] = experiment: Antiviral activity against Human poliovirus type 1 infected in mouse assessed as protection from virus-induced death at 10 mg/kg, ip administered 1 hr post infection once daily for 5 days measured after 7 days by plaque assay; type: functional, organism-based; parameters: dose 10 mg/kg; summary of the method: as §1
HeLa [16] = experiment: Cytotoxicity against human HeLa cells 10 uM after 24 hrs by MTS assay; type: cell-based
Summary of the method: (§2)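 HeLa cells at ~80% confluence, uninfected, exposed to 1–100 μM PPMO or water (mock) in serum-free DMEM-F-12 (1:1) for 24 h. MTS reagent was added for 4 h and absorbance read at 492 nm. Viability was expressed as percent of water-treated cells (set to 100%), averaged over 12 wells.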

Poliovirus 1 [17] = experiment: Antiviral activity against Human poliovirus type 1 infected in mouse assessed as viral titer in muscle at 10 mg/kg, ip administered 1 hr post infection once daily for 5 days measured after 7 days by plaque assay; type: functional, organism-based; parameters: dose 10 mg/kg; details: Muscle tissue
Vero = experiment: Cytotoxicity against African green monkey Vero cells at 10 uM after 24 hrs by MTS assay; type: cell-based; details: chlorocebus sabaeus
Poliovirus 1 [18] = experiment: Antiviral activity against Human poliovirus type 1 infected in mouse assessed as viral titer in brain at 10 mg/kg, ip administered 1 hr post infection once daily for 5 days measured after 10 days by plaque assay; type: functional, organism-based; parameters: dose 10 mg/kg
HeLa [19] = experiment: Cytotoxicity against human HeLa cells at 10 uM by MTS assay; type: cell-based; summary of the method: as §2
Poliovirus 1 [20] = experiment: Antiviral activity against Human poliovirus type 1 infected in mouse assessed as protection from virus-induced paralytic symptom at 10 mg/kg, ip administered 1 hr post infection once daily for 5 days measured after 10 days by plaque assay; type: functional, organism-based; parameters: dose 10 mg/kg; summary of the method: as §1
Poliovirus 1 [21] = experiment: Antiviral activity against Human poliovirus type 1 infected in mouse assessed as protection from virus-induced death at 10 mg/kg, ip administered 1 hr post infection once daily for 5 days measured after 8 days by plaque assay; type: functional, organism-based; parameters: dose 10 mg/kg; summary of the method: as §1
Poliovirus 1 [22] = experiment: Antiviral activity against Human poliovirus type 1 infected in mouse assessed as viral titer in large intestine at 10 mg/kg, ip administered 1 hr post infection once daily for 5 days measured after 8 days by plaque assay; type: functional, organism-based; parameters: dose 10 mg/kg
Poliovirus 1 [23] = experiment: Antiviral activity against Human poliovirus type 1 infected in mouse assessed as viral titer in spinal cord at 10 mg/kg, ip administered 1 hr post infection once daily for 5 days measured after 7 days by plaque assay; type: functional, organism-based; parameters: dose 10 mg/kg
Poliovirus 1 [24] = experiment: Antiviral activity against Human poliovirus type 1 infected in mouse assessed as protection from virus-induced paralytic symptom at 10 mg/kg, ip administered 1 hr post infection once daily for 5 days measured after 8 days by plaque assay; type: functional, organism-based; parameters: dose 10 mg/kg; summary of the method: as §1
Poliovirus 1 [25] = experiment: Antiviral activity against Human poliovirus type 1 infected in mouse assessed as protection from virus-induced paralytic symptom at 10 mg/kg, ip administered 1 hr post infection once daily for 5 days measured after 7 days by plaque assay; type: functional, organism-based; parameters: dose 10 mg/kg; summary of the method: as §1
Poliovirus 1 [26] = experiment: Antiviral activity against Human poliovirus type 1 infected in Human HeLa cell after 21 hrs post infection by plaque assay; type: functional, organism-based; details: Enterovirus C
Summary of the method: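 HeLa cells infected with cDNA-derived PV1 (MOI 0.1), then treated after infection with 2 to 100 μM PPMO. Supernatant virus was titrated by plaque assay on HeLa monolayers 21 h later: 1% agar overlay, 36 h at 37°C, formaldehyde fixation, crystal violet staining and plaque count. IC50 was taken from triplicate samples.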

Poliovirus 1 [27] = experiment: Antiviral activity against Human poliovirus type 1 infected in mouse assessed as viral titer in muscle at 10 mg/kg, ip administered 1 hr post infection once daily for 5 days measured after 10 days by plaque assay; type: functional, organism-based; parameters: dose 10 mg/kg; details: Muscle tissue
Poliovirus 1 [28] = experiment: Antiviral activity against Human poliovirus type 1 infected in mouse assessed as viral titer in small intestine at 10 mg/kg, ip administered 1 hr post infection once daily for 5 days measured after 7 days by plaque assay; type: functional, organism-based; parameters: dose 10 mg/kg
Poliovirus 1 [29] = experiment: Antiviral activity against Human poliovirus type 1 infected in mouse assessed as viral titer in spleen at 10 mg/kg, ip administered 1 hr post infection once daily for 5 days measured after 8 days by plaque assay; type: functional, organism-based; parameters: dose 10 mg/kg
Poliovirus 1 [30] = experiment: Antiviral activity against Human poliovirus type 1 infected in mouse assessed as viral titer in small intestine at 10 mg/kg, ip administered 1 hr post infection once daily for 5 days measured after 10 days by plaque assay; type: functional, organism-based; parameters: dose 10 mg/kg

## Cc1cn([C@H]2CN(P(=O)(OC[C@@H]3CN(P(=O)(OC[C@@H]4CNC[C@H](n5cnc6c(=O)[nH]c(N)nc65)O4)N(C)C)C[C@H](n4cnc5c(N)ncnc54)O3)N(C)C)C[C@@H](COP(=O)(N(C)C)N3C[C@@H](COP(=O)(N(C)C)N4C[C@@H](COP(=O)(N(C)C)N5C[C@@H](COP(=O)(N(C)C)N6C[C@@H](COP(=O)(N(C)C)N7C[C@@H](COP(=O)(N(C)C)N8C[C@@H](COP(=O)(N(C)C)N9C[C@@H](COP(=O)(N(C)C)N%10C[C@@H](COP(=O)(N(C)C)N%11C[C@@H](COP(=O)(N(C)C)N%12C[C@@H](COP(=O)(N(C)C)N%13C[C@@H](COP(=O)(N(C)C)N%14C[C@@H](COP(=O)(N(C)C)N%15C[C@@H](COP(=O)(N(C)C)N%16C[C@@H](COP(=O)(N(C)C)N%17C[C@@H](COP(=O)(N(C)C)N%18C[C@@H](COP(=O)(N(C)C)N%19C[C@@H](COP(=O)(N(C)C)N%20C[C@@H](COP(=O)(N(C)C)N%21C[C@@H](COP(=O)(N(C)C)N%22CCN(C(=O)CCNC(=O)CCCCCNC(=O)[C@H](CCCNC(=N)N)NC(=O)CCCCCNC(=O)[C@H](CCCNC(=N)N)NC(=O)[C@H](CCCNC(=N)N)NC(=O)CCCCCNC(=O)[C@H](CCCNC(=N)N)NC(=O)[C@H](CCCNC(=N)N)NC(=O)CCCCCNC(=O)[C@H](CCCNC(=N)N)NC(=O)[C@H](CCCNC(=N)N)NC(=O)CCCCCNC(=O)[C@@H](N)CCCNC(=N)N)CC%22)O[C@@H](n%22cnc%23c(=O)[nH]c(N)nc%23%22)C%21)O[C@@H](n%21cnc%22c(N)ncnc%22%21)C%20)O[C@@H](n%20cnc%21c(N)ncnc%21%20)C%19)O[C@@H](n%19cnc%20c(N)ncnc%20%19)C%18)O[C@@H](n%18ccc(N)nc%18=O)C%17)O[C@@H](n%17cnc%18c(N)ncnc%18%17)C%16)O[C@@H](n%16ccc(N)nc%16=O)C%15)O[C@@H](n%15cnc%16c(=O)[nH]c(N)nc%16%15)C%14)O[C@@H](n%14cnc%15c(=O)[nH]c(N)nc%15%14)C%13)O[C@@H](n%13cnc%14c(N)ncnc%14%13)C%12)O[C@@H](n%12ccc(N)nc%12=O)C%11)O[C@@H](n%11cnc%12c(N)ncnc%12%11)C%10)O[C@@H](n%10ccc(N)nc%10=O)C9)O[C@@H](n9ccc(N)nc9=O)C8)O[C@@H](n8ccc(N)nc8=O)C7)O[C@@H](n7cnc8c(N)ncnc87)C6)O[C@@H](n6cnc7c(N)ncnc76)C5)O[C@@H](n5cnc6c(N)ncnc65)C4)O[C@@H](n4cnc5c(=O)[nH]c(N)nc54)C3)O2)c(=O)[nH]c1=O (some centres not stated)
Poliovirus 1 [1]
  Activity: inactive
Poliovirus 1 [2]
  Activity: Active
Poliovirus 1 [3]
  Activity: inactive
Poliovirus 1 [4]
  Activity: Active
Poliovirus 1 [5]
  Activity: Active
Poliovirus 1 [6]
  Activity: Active
Poliovirus 1 [7]
  Activity: inactive
Poliovirus 1 [8]
  Activity: Active
Poliovirus 1 [9]
  Activity: inactive
SK-N-MC
  Activity: Non-toxic
Poliovirus 1 [10]
  Activity: inactive
Poliovirus 1 [11]
  Activity: Active
Poliovirus 1 [12]
  Activity: Active
HeLa [13]
  CC50: 52 µM
Poliovirus 1 [14]
  Activity: inactive
Poliovirus 1 [15]
  Activity: Active
HeLa [16]
  Activity: Toxic
Poliovirus 1 [17]
  Activity: inactive
Vero
  Activity: Non-toxic
Poliovirus 1 [18]
  Activity: Active
HeLa [19]
  Activity: Non-toxic
Poliovirus 1 [20]
  Activity: Active
Poliovirus 1 [21]
  Activity: Active
Poliovirus 1 [22]
  Activity: inactive
Poliovirus 1 [23]
  Activity: Active
Poliovirus 1 [24]
  Activity: Active
Poliovirus 1 [25]
  Activity: Active
Poliovirus 1 [26]
  IC50: 2 µM
Poliovirus 1 [27]
  Activity: inactive
Poliovirus 1 [28]
  Activity: Active
Poliovirus 1 [29]
  Activity: inactive
Poliovirus 1 [30]
  Activity: Active
